Measured values from different studies.
Target: Tyrosine-protein kinase HCK (HCK, Homo sapiens, UniProt P08631)

Structure (SMILES)	read-out	technique	concentration	remaining binding [%]
CN(CCCC(F)(F)F)c1nccc(-c2cnn3ncccc23)n1	binding		1 µM	99
Nc1ncc2c(n1)-c1c([nH]c3ccc(C#CC4CC4)cc13)CCCC2	binding	competition with immobilised ligand	1 µM	100
F[C@@H]1CCN(c2nccc(-c3cnn4ncccc34)n2)C1	binding		1 µM	78
O=C(Nc1cnc(Oc2ccc(F)cc2)nc1)N1CCc2ncccc2[C@@H]1c1ccc(F)cc1	cell-free assay	competition with immobilised ligand	1 µM	96
CN(C)c1ncc(F)c(-c2cnn3ncccc23)n1	binding		1 µM	46
C[C@@H](c1ccc(-n2cnc3c(N)ncnc32)cc1)N1CCc2nn(C)c(Cc3ccccc3)c2C1=O	binding	competition with immobilised ligand	0.1 µM	86
CCS(=O)(=O)c1cc2cc(C[C@](O)(CC(C)(C)c3ccc(F)cc3C(N)=O)C(F)(F)F)[nH]c2cn1	cell-free assay	competition with immobilised ligand	1 µM	100
O=C(c1ccc(Nc2ncc(Cl)c(-c3ccc(Cl)s3)n2)cc1)N1CCC(N2CCCC2)CC1	binding	competition with immobilised ligand	1 µM	100
C[C@@H]1CCN(c2nccc(-c3cnn4ncccc34)n2)C1	binding		1 µM	84
O=C(NCc1ncc(C(F)(F)F)cc1Cl)c1ccc2c(c1)C1(CCS(=O)(=O)CC1)[C@@H](C1CC1)N2S(=O)(=O)c1ccc(F)cc1	cell-free assay	competition with immobilised ligand	1 µM	86
O=C(c1ccc(Nc2nccc(-c3cc4ccccc4s3)n2)cc1)N1CCC(N2CCCC2)CC1	binding	competition with immobilised ligand	1 µM	100
COc1ccc2c(O[C@@H]3C[C@H]4C(=O)N[C@]5(C(=O)O)CC5/C=C\CCCCC[C@H](NC(=O)OC5CCCC5)C(=O)N4C3)cc(-c3csc(NC(=O)C(C)C)n3)nc2c1C (stereo partly drawn)	cell-free assay	competition with immobilised ligand	1 µM	100
N[C@@H]1CCN(c2nccc(-c3cnn4ncccc34)n2)C1	binding		1 µM	100
CNC(=O)[C@@H]1CC[C@@H](n2c(-c3ccc4cnccc4c3)nc3ccc(C(=O)NCc4cccc(C(N)=O)c4)cc32)C1	binding	competition with immobilised ligand	1 µM	93
O=C(Nc1c[nH]nc1C(=O)NC1CCNCC1)c1cc(F)cc(F)c1	binding	competition with immobilised ligand	1 µM	100
CC(C)CC(=O)N1CCc2nc(-c3ccc(Br)cc3)nc(N(C)Cc3ccccc3)c2C1	cell-free assay	competition with immobilised ligand	0.1 µM	94
FC(F)(F)Oc1cccc(-c2cnc3ccc(-c4ccncc4)nn23)c1	cell-free assay	competition with immobilised ligand	5 µM	71
CCOCCn1cc(C(=O)Nc2ccc(-n3nc(-c4cccnc4)cc3C(F)(F)F)cn2)ccc1=O	cell-free assay	competition with immobilised ligand	1 µM	93
COc1cnc(Nc2cccc(S(N)(=O)=O)c2)nc1N1CCN(c2ccccc2)C(=O)C1	binding	competition with immobilised ligand	1 µM	100
CN(C)c1nccc(-c2cnc3ncccn23)n1	binding		1 µM	100
Cc1cnc(Nc2ccc(C(=O)N3CCC(N4CCCC4)CC3)cc2)nc1-c1cc2ccccc2s1	binding	competition with immobilised ligand	1 µM	74
